1 compound from ChEMBL document CHEMBL4808182, “Discovery of the Soluble Guanylate Cyclase Activator Runcaciguat (BAY 1101042)” (J Med Chem, 2021) can be followed below.

The source made the active and inactive calls.

Data set [1] in a line: Blood clearance in Wistar rat at 0.3 mg/kg, iv measured up to 24 hrs by LC-MS analysis. Format: ADME, organism-based. To be noted: whole blood. In a few lines:
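Rats dosed iv at 0.3 mg/kg; blood clearance determined.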

Data set [2] is described as follows: Volume of distribution at steady state in Beagle dog at 0.3 mg/kg, iv measured up to 24 hrs by LC-MS analysis. The data set is classed as ADME, organism-based, Canis lupus familiaris. The following applies: in vivo, read-out: Vdss.
Data set [3] in a line: Half life in Beagle dog at 0.3 mg/kg, iv measured up to 24 hrs by LC-MS analysis. The data set is classed as ADME, organism-based, Canis lupus familiaris. The following applies: in vivo.
Data set [4] is described as follows: Blood clerance in cynomolgus monkey at 0.1 mg/kg, iv measured up to 24 hrs by LC-MS analysis. Format: ADME, organism-based, Macaca fascicularis. To be noted: whole blood.
Data set [5] has as its target T1, Guanylate cyclase soluble subunit alpha-1 (Rattus norvegicus) (UniProt P19686).
T1 sequence (whole entry): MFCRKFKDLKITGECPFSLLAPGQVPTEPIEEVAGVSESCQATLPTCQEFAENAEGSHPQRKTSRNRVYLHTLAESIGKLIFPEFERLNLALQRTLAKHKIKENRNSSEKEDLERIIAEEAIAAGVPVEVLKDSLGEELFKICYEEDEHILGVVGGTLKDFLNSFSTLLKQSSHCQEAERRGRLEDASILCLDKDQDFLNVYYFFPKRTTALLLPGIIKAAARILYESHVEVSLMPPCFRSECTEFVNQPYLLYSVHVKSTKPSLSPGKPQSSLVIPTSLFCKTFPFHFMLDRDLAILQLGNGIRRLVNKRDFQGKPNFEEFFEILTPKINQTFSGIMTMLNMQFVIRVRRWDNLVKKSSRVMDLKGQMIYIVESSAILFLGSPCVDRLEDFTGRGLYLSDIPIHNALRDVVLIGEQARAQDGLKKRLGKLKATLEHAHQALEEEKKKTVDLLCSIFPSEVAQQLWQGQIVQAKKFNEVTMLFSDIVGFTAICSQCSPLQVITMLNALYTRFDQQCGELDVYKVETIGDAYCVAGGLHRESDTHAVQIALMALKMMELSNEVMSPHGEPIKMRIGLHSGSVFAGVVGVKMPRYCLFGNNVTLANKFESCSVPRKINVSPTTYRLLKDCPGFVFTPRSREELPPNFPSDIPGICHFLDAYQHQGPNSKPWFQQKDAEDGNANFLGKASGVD
The data set can be described thus: Activation of recombinant rat sGC alpha1 subunit expressed in CHO cells assessed as induction of [32P-cGMP] formation by measuring fold change at 0.01 uM using alpha-[32P-GTP] as substrate measured after 6 mins by luminescence assay. To be noted: filed as activator. In a few lines: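 Highly purified recombinant sGC enzyme was tested for stimulation of cGMP production across 0.01 to 100 μM of compound. The read-out was fold activation over basal enzyme activity. The method followed earlier published sGC stimulator/activator characterization.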

In data set [6] the target is T1, Guanylate cyclase soluble subunit alpha-1 (Rattus norvegicus). The data set can be described thus: Activation of recombinant rat sGC alpha1 subunit expressed in CHO cells assessed as induction of [32P-cGMP] formation at 0.01 to 100 uM using alpha-[32P-GTP] as substrate measured after 6 mins in presence of NO by luminescence assay. The following applies: filed as activator, dose 0.01-100 µM.

The subject of a further data set is Saphenous artery. As to the kind of experiment: Vasorelaxant activity in Chinchilla rabbit saphenous artery assessed as inhibition of phenylephrine-induced contractions. The data set is classed as functional, tissue-based. To be noted: Oryctolagus cuniculus.
The test system of another data set is Aorta. The data set can be described thus: Vasorelaxant activity in Chinchilla rabbit aortic ring assessed as inhibition of phenylephrine-induced contractions. Format: functional, tissue-based. The following applies: Oryctolagus cuniculus.
For the next data set, the system named is Coronary artery. As to the kind of experiment: Vasorelaxant activity in porcine coronary artery assessed as inhibition of U-46619-induced contractions. Format: functional, tissue-based. The following applies: Sus scrofa.
The species entered for data set [7] is Rattus norvegicus. As to the kind of experiment: Effect on left ventricular diastolic pressure in Wistar rat. Format: functional. Summed up:
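Rat hearts in Langendorff perfusion were exposed to 10 nM–10 μM. Coronary perfusion pressure, heart rate, LVDP and +dp/dt were recorded.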

The subject of data set [8] is Rattus norvegicus. The data set can be described thus: In vivo activation of sGC in Wistar rate assessed as decrease in blood pressure at 0.03 to 0.1 mg/kg, iv administered as bolus injection. Format: functional, organism-based. To be noted: dose 0.03-0.1 mg/kg. In a few lines: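 Anaesthetized rats received an iv bolus of 0.03 or 0.1 mg/kg, with or without ODQ pretreatment. Blood pressure and heart rate were recorded over time.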

Data set [9] relates to Rattus norvegicus. The data set can be described thus: Effect on tachycardia reflex in normotensive Wistar rat at 1 to 10 mg/kg, po by radiotelemetry. To be noted: dose 1-10 mg/kg. Format: functional, organism-based. Summed up: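 Conscious normotensive rats with telemetric implants received oral doses of 1, 3 or 10 mg/kg. Mean arterial pressure and heart rate were recorded continuously beyond 24 h.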

The subject of data set [10] is Rattus norvegicus. The data set can be described thus: Effect on blood pressure in spontaneous hypertensive Wistar rat at 0.1 mg/kg, po by radiotelemetry. Format: functional, organism-based. Summed up: (§1)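 Spontaneously hypertensive rats were given single oral doses of 0.1–3.0 mg/kg. Mean arterial pressure and heart rate were monitored for at least 24 h post dose, as % change.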

The subject of data set [11] is Rattus norvegicus. As to the kind of experiment: Effect on heart rate in spontaneous hypertensive Wistar rat at 0.1 mg/kg, po by radiotelemetry. The data set is classed as functional, organism-based. Summed up:
as §1

In data set [12] the test system is Rattus norvegicus. The data set can be described thus: Reduction in blood pressure in spontaneous hypertensive Wistar rat at 0.3 to 3 mg/kg, po by radiotelemetry relative to control. Also on record: scale not given: the % may be the effect or the level left. The following applies: dose 0.3-3 mg/kg. Format: functional.
In data set [13] the test system is Rattus norvegicus. The data set can be described thus: In vivo activation of sGC in po dosed renin-transgenic rat carrying [RenTG(mRRen2)27] gene assessed as decrease in mortality pretreated with NO-synthase inhibitor L-NAME followed by compound administration twice daily for 21 days and measured on day 1, 8 and 15. Format: functional, organism-based. The following applies: dose 1-10 mg/kg, time 21.0 day. In a few lines: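 L-NAME-treated renin transgenic rats were dosed at 1, 3 or 10 mg/kg BID, with placebo controls (n = 24 placebo, 18 per dose). Mortality was recorded.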

As a reminder, the clearance is a measure of how efficiently the substance is removed, as volume per time. A word on the half-life: it is the time needed for the level to fall by half in the phase considered. The IC50 is the concentration at which inhibition is half-maximal. Take `C[C@H]([C@H](C(=O)Nc1cc([C@@H](CC(=O)O)C2CC2)ccc1Cl)c1ccc(Cl)cc1)C(F)(F)F` [RUNCACIGUAT]: the clearance in data set [1] is 3.5 mL/min/kg; in [4] it was 2.67 mL/min/kg. The Vd in data set [2] was determined as 2.8 L/kg. In data set [3], this compound showed a half-life of 4.3 h. Moreover, the fold change (FC) in data set [5] was 2.6. Further, the result (in [6]; in the data set on Rattus norvegicus [9]) was Active. Further, the IC50 with Saphenous artery amounted to 199 nM; in the data set on Aorta, 39 nM; with Coronary artery it was 137 nM. The outcome in the data set listed under Rattus norvegicus [7], in the data set with Rattus norvegicus [10] and in the data set on Rattus norvegicus [11] was inactive. In addition, the Activity entry in the data set on Rattus norvegicus [8] is “Dose-Dependent Effect”; with Rattus norvegicus [12], 5%; with Rattus norvegicus [13] it was “Dose-Dependent Effect”.
